ChEMBL document CHEMBL1125582, “4-hydroxythiazole inhibitors of 5-lipoxygenase” (J Med Chem, 1991)
Each block holds one molecule with its values, some of them ahead of it. Activity calls are given as the source filed them. The calls are words filed in the database; no cut-off is given here.

Key:
[1] = molecular target: T1, Polyunsaturated fatty acid 5-lipoxygenase (Rattus norvegicus, UniProt P12527); assay: In vitro inhibition of 5-lipoxygenase (5-lo) from the 20000 g supernatant of RBI-1 cells; assay type: cell-based
T1 sequence (P12527 whole entry): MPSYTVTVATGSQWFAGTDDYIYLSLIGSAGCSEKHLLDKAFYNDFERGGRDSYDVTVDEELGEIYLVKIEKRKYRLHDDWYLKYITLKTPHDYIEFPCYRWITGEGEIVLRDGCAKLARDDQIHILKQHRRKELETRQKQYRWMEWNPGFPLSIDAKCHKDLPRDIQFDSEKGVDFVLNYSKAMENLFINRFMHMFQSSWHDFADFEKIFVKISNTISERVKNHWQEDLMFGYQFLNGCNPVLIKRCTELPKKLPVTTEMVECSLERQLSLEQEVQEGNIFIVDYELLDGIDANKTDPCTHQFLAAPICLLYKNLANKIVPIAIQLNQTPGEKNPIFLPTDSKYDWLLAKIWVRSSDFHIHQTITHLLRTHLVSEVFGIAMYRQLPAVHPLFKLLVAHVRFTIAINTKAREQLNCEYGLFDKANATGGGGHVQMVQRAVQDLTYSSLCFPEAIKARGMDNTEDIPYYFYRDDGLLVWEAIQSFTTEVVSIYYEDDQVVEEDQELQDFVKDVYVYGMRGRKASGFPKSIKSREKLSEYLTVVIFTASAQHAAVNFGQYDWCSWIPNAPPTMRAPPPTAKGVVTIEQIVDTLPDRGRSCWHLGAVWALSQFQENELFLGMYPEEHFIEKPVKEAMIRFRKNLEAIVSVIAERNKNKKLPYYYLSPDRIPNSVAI

[2] = molecular target: T1, Polyunsaturated fatty acid 5-lipoxygenase; assay: Inhibition of 5-lipoxygenase (5-lo) in intact rat polymorphonuclear leukocyte RPMNL
Procedure, shortened: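 Pleural PMNL from carrageenan-injected male Sprague-Dawley rats (200-250 g). Erythrocytes lysed with water, cells washed and held in HEPES/Earle's salts pH 7.0 with 1 mg/mL BSA. 5×10^6 cells preincubated 15 min at 37 °C with compound or DMSO (final 2%). Stimulated with A23187 (final 8.3 μM) for 10 min, stopped on ice. Methanol extracts assayed for LTB₄ by HPLC.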

[3] = molecular target: T2, Polyunsaturated fatty acid 5-lipoxygenase (Homo sapiens, UniProt P09917); assay: The compound was tested for the inhibition of 5-lipoxygenase (5-lo) in human whole blood (HWBL); assay type: tissue-based
T2 sequence (P09917 whole entry): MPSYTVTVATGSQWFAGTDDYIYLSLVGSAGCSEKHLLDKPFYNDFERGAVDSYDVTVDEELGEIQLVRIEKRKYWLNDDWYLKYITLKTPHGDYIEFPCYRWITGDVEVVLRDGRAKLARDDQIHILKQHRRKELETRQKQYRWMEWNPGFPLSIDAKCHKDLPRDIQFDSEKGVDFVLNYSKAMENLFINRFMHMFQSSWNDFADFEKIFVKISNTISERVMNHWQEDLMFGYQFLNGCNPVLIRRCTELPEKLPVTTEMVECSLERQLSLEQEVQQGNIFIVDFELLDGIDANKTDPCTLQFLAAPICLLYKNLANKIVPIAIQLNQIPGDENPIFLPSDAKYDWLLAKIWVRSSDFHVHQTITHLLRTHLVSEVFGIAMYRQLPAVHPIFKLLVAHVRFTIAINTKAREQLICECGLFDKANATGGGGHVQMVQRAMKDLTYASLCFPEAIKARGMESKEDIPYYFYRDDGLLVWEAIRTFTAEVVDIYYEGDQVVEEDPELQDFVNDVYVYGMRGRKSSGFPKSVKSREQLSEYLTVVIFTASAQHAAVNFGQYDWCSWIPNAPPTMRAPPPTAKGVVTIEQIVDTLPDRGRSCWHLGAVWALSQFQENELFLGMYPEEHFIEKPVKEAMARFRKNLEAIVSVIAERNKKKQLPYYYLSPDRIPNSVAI
Procedure, shortened: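 Heparinized (20 units/mL) human blood preincubated 15 min at 37 °C with compound or vehicle. Challenged with A23187 in DMSO (final 50 μM) for 30 min, then chilled and centrifuged. Plasma extracted with 4 volumes methanol for at least 2 h at 3 °C. LTB₄ measured by RIA or EIA.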

[4] = tested on: cyclooxygenase (Ovis aries); assay: The compound was tested for the in vitro inhibition of Prostaglandin G/H synthase of sheep seminal vesicle at a concentration of 100 uM
[5] = molecular target: T3, Arachidonate 12-lipoxygenase (Rattus norvegicus) (UniProt Q02759); assay: The compound was tested for the in vitro inhibition of platelet 12-lipoxygenase at a concentration of 100 uM
T3 sequence (whole entry): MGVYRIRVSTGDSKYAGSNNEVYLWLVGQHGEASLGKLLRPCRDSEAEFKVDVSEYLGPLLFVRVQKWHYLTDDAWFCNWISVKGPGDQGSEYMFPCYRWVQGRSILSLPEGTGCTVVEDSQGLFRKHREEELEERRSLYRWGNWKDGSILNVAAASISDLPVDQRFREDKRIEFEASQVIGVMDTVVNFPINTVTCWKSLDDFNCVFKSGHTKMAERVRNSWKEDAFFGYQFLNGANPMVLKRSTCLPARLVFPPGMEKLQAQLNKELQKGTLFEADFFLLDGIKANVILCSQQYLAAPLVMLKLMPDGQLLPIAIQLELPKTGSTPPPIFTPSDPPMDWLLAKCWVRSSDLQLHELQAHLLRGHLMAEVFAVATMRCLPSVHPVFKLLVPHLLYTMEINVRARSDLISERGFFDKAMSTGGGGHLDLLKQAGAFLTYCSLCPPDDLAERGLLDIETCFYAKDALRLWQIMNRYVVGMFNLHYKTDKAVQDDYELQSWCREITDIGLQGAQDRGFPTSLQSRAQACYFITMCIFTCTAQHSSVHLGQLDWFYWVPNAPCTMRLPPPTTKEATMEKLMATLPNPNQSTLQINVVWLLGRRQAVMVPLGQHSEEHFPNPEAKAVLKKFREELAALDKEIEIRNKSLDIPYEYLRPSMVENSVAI

[6] = tested on: 15-lipoxygenase (Glycine max); assay: The compound was tested for the in vitro inhibition of 15-lipoxygenase of soybean at a concentration of 100 uM; settings: at 100 µM
[7] = molecular target: T4, Polyunsaturated fatty acid 5-lipoxygenase (Rattus norvegicus) (UniProt P12527); assay: The compound was tested for the in vitro inhibition of 5-lipoxygenase (5-lo) from the 20000 g supernatant of RBI-1 cells; NS indicates nonsignificant inhibition at 32 uM concentration; assay type: cell-based
T4 sequence (whole entry): T1 sequence (P12527 whole entry)
Procedure, shortened: (§1)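 20000g supernatant of homogenized RBL-1 cells (7.5 × 10⁶ cell equiv/mL) preincubated 20 min at 37 °C with inhibitor or 2% Me₂SO vehicle in pH 6.8 BES/PIPES buffer with EDTA, NaCl, 0.7 mM CaCl₂. Reaction started with 66 μM [¹⁴C]arachidonic acid. [¹⁴C]-5-HETE counted by scintillation, corrected for [³H]-5-HETE recovery.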

[8] = tested on: 15-lipoxygenase (Glycine max); assay: The compound was tested for the in vitro inhibition of 15-lipoxygenase of soybean at a concentration of 10 uM; settings: at 10 µM
[9] = tested on: cyclooxygenase (Ovis aries); assay: The compound was tested for the in vitro inhibition of Prostaglandin G/H synthase of sheep seminal vesicle at a concentration of 30 uM
[10] = molecular target: T4, Polyunsaturated fatty acid 5-lipoxygenase (Rattus norvegicus); assay: The compound was tested for the in vitro inhibition of 5-lipoxygenase (5-lo) from the 20000 g supernatant of RBI-1 cells at a concentration of 30 uM; assay type: cell-based; procedure, shortened: as §1

- IC50 [1]: 9100 nM
Compound: CCCCC(=O)Oc1nc(-c2ccccc2)sc1-c1ccccc1

- IC50 [2]: 2100 nM
Compound: COC(=O)Cc1sc(-c2ccccc2)nc1O

- IC50 [1]: 1400 nM
Compound: Cc1sc(-c2cccs2)nc1O

- IC50 [3]: 740 nM
- IC50 [1]: 800 nM
Compound: Cc1ccc(-c2nc(O)c(-c3ccccc3)s2)cc1

- inhibition [4]: 11%
- inhibition [5]: 3%
- inhibition [6]: 34%
Compound: Oc1nc(-c2ccccc2)sc1CCc1ccccc1

- inhibition [7]: inactive
Compound: CCCc1sc(-c2ccccc2)nc1OS(C)(=O)=O

- IC50 [1]: 2400 nM
Compound: Cc1sc(-c2ccco2)nc1O

- IC50 [3]: 470 nM
- inhibition [4]: 20%
- inhibition [5]: 0%
- IC50 [1]: 500 nM
- inhibition [6]: 16%
Compound: Oc1nc(-c2ccc(F)cc2)sc1-c1ccccc1

- inhibition [7]: inactive
Compound: COc1nc(-c2ccccc2)sc1-c1ccccc1

- IC50 [1]: 2200 nM
Compound: Oc1nc(-c2ccc(-c3ccccc3)cc2)sc1-c1ccccc1

- IC50 [1]: 1200 nM
Compound: O=C(O)c1ccc(-c2nc(O)c(-c3ccccc3)s2)cc1

- inhibition [7]: inactive
Compound: Cc1sc(C(=O)O)nc1O

- IC50 [2]: 500 nM
Compound: CCCCc1sc(-c2ccccc2)nc1OC(C)=O

- IC50 [1]: 7300 nM
Compound: CCCCCC/C(O)=C\C/C=C\C/C=C\C=C\CCCCC(=O)O

- inhibition [5]: 0%
- inhibition [8]: 52%
- inhibition [9]: 6%
Compound: COC(=O)c1ccc(-c2nc(O)c(C)s2)cc1

- IC50 [1]: 14000 nM
Compound: Cc1sc(-c2ccncc2)nc1O

- inhibition [7]: inactive
Compound: CCOC(=O)c1nc(O)c(C)s1

Compound: CCCCNC(=O)Oc1nc(-c2ccccc2)sc1CCC
- IC50 [3]: 5500 nM
- IC50 [1]: 24000 nM
- IC50 [2]: 800 nM

- IC50 [1]: 15000 nM
Compound: Cc1sc(-c2ccc(N)cc2)nc1O

Compound: CCCc1sc(-c2ccccc2)nc1OC(=O)Nc1ccccc1
- IC50 [1]: 460 nM
- IC50 [2]: 1000 nM

- inhibition [7]: inactive
Compound: CCOC(=O)Cc1nc(O)c(C)s1

- IC50 [1]: 1400 nM
Compound: CC(=O)c1ccc(-c2nc(O)c(C)s2)cc1

- IC50 [2]: 1200 nM
Compound: Cc1ccc(-c2nc(O)c(C)s2)cc1

- IC50 [3]: 4500 nM
- IC50 [2]: 700 nM
Compound: CCCc1sc(-c2ccccc2)nc1OC(=O)OCC

- inhibition [10]: 40%
Compound: Cc1sc(-c2ccc(-c3ccccc3)cc2)nc1O

Compound: CCCCC/C=C/C/C=C/C/C=C/C/C=C/CCCC(=O)NO
- IC50 [1]: 2200 nM

- IC50 [1]: 2500 nM
Compound: Cc1sc(-c2ccc(C(F)(F)F)cc2)nc1O

- IC50 [3]: 5100 nM
- IC50 [1]: 700 nM
Compound: Cc1nc(O)c(-c2ccccc2)s1

- IC50 [1]: 14000 nM
Compound: CC(=O)Oc1nc(-c2ccc(C(=O)O)cc2)sc1C

- IC50 [1]: 30000 nM
Compound: Cc1sc(-c2ccc(C(=O)O)cc2)nc1O
